Measured values pooled from the literature.
Protocols differ between the studies behind these lines.
Mode: inhibitor
SLCO1B3 M233I: Solute carrier organic anion transporter family member 1B3 (SLCO1B3, Homo sapiens, UniProt Q9NPD5, M233I)
P4HB: Protein disulfide-isomerase (P4HB, Homo sapiens, UniProt P07237)
VCP: Transitional endoplasmic reticulum ATPase (VCP, Homo sapiens, UniProt P55072)
HDAC4: Histone deacetylase 4 (HDAC4, Homo sapiens, UniProt P56524)
BLK: Tyrosine-protein kinase Blk (BLK, Homo sapiens, UniProt P51451)
SLCO1B3: Solute carrier organic anion transporter family member 1B3 (SLCO1B3, Homo sapiens, UniProt Q9NPD5)

SMILES | target | test | setting | IC50
CCc1oc2cc(F)ccc2c1C(=O)c1cc(Br)c(O)c(Br)c1 | Solute carrier family 2, facilitated glucose transporter member 9 (SLC2A9, Homo sapiens, UniProt Q9NRM0) | transporter uptake | oocytes | 30.4 µM
CC(=O)O[C@H]1C(=O)[C@@]2(C)[C@H]([C@H](OC(=O)c3ccccc3)[C@]3(O)C[C@H](OC(=O)[C@H](O)[C@@H](NC(=O)c4ccccc4)c4ccccc4)C(C)=C1C3(C)C)[C@]1(OC(C)=O)CO[C@@H]1C[C@@H]2O | SLCO1B3 M233I | transporter uptake, radiometric | 2 min | > 100 µM
O=C(O[C@@H]1Cc2c(O)cc(O)cc2O[C@@H]1c1ccc(O)c(O)c1)c1cc(O)c(O)c(O)c1 | P4HB | enzyme activity, fluorescence |  | > 500 µM
Cc1c(C(N)=O)c2ccccc2n1-c1nc2c(c(NCc3ccccc3)n1)CCCN2 | VCP | enzyme activity, ADP detection |  | 0.393 µM
Clc1ccc(Nc2ccncc2)cc1Cl | G/T mismatch-specific thymine DNA glycosylase (TDG, Homo sapiens, UniProt Q13569) | enzyme activity |  | > 99 µM
COc1ccc(N(Cc2csc(-c3ccc(C)cc3)n2)C(=O)CCCCCC(=O)NO)cc1 | HDAC4 | enzyme activity |  | > 10 µM
O=C1C[C@@H](c2ccccc2)Oc2cc(O)cc(O)c21 | P4HB | enzyme activity, fluorescence |  | > 500 µM
C=CC(=O)Nc1cccc(Oc2nc(Nc3ccc(N4CCN(C)CC4)cc3)nc3ccoc23)c1 | BLK | enzyme activity |  | < 0.000254 µM
CONC(=O)c1cccc2c1cc(C)n2-c1nc2c(c(NCc3ccccc3)n1)CCCN2 | VCP | enzyme activity, ADP detection |  | 0.026 µM
Cc1cc(O)c(-c2ccc([C@@H](C)CN(C)C)cc2)c2c1[nH]c(=O)c1sccc12 | Cyclin-dependent kinase 13, with cyclin K (CDK13, Homo sapiens, UniProt Q14004) | enzyme activity |  | > 1 µM
CC(C)n1c(/C=C/C(O)CC(O)CC(=O)O)c(-c2ccc(F)cc2)c2ccccc21 (centres unmarked) | SLCO1B3 | transporter uptake, radiometric | 2 min | 0.109 µM
Cc1cc2c(C(N)=O)cccc2n1-c1nc2c(c(NCc3cccc(O)c3)n1)CCCN2 | VCP | enzyme activity, ADP detection |  | 0.014 µM
O=c1c(O)cc([C@H]2Oc3cc(O)cc(O)c3C[C@H]2O)cc2c([C@H]3Oc4cc(O)cc(O)c4C[C@H]3O)cc(O)c(O)c12 | P4HB | enzyme activity, fluorescence |  | > 500 µM
CCc1oc2ccccc2c1C(=O)c1cc(Br)c(O)c(Br)c1 | SLCO1B3 | transporter uptake, radiometric | oocytes | 25.3 µM
COc1ccc(N(Cc2csc(-c3ccccc3)n2)C(=O)CCCCCC(=O)NO)cc1 | HDAC4 | enzyme activity |  | > 10 µM
CC#CC(=O)N1CCC[C@H]1c1nc(-c2ccc(C(=O)Nc3ccccn3)cc2)c2c(N)nccn12 | BLK | enzyme activity |  | 4.22 µM
O=C(NO)c1ccc(Cn2cnc3c(Nc4ccc(Cl)cc4)ncnc32)cc1 | HDAC4 | enzyme activity |  | 3.11 µM
Cc1cc2c(C(N)=O)nccc2n1-c1nc2c(c(NCc3ccccc3)n1)CCCN2 | VCP | enzyme activity, ADP detection |  | 0.121 µM
Oc1ccc(-c2nc(-c3ccncc3)c(-c3ccc(F)cc3)[nH]2)cc1 | Tau-tubulin kinase 2 (TTBK2, Homo sapiens, UniProt Q6IQ55) | enzyme activity |  | 3.62 µM
Cc1cc2c(C(N)=O)cccc2n1-c1nc(NCc2ccccc2)c2c(n1)NC(C)CC2 (centres unmarked) | VCP | enzyme activity, ADP detection |  | 0.039 µM
CC#CC(=O)N[C@H]1CCCN(c2c(F)cc(C(N)=O)c3[nH]c(C)c(C)c23)C1 | BLK | enzyme activity |  | 0.00692 µM
CONC(=O)c1c(C)n(-c2nc3c(c(NCc4ccccc4)n2)CCCN3)c2ccccc12 | VCP | enzyme activity, ADP detection |  | 1.64 µM
CN(Cc1cnc2nc(N)nc(N)c2n1)c1ccc(C(=O)N[C@@H](CCC(=O)O)C(=O)O)cc1 | Solute carrier organic anion transporter family member 1B3 (SLCO1B3, Homo sapiens, UniProt Q9NPD5, S112A) | transporter uptake, radiometric | 2 min | > 100 µM
CCN(CCO)CCCC(C)Nc1ccnc2cc(Cl)ccc12 (centres unmarked) | Procathepsin L (CTSL, Homo sapiens, UniProt P07711) | enzyme activity, fluorescence |  | 234 µM
COc1cccc2c1C(=O)c1c(O)c3c(c(O)c1C2=O)C[C@@](O)(C(=O)CO)C[C@@H]3O[C@H]1C[C@H](N)[C@H](O)[C@H](C)O1 | SLCO1B3 M233I | transporter uptake, radiometric | 2 min | > 100 µM
O=C(O[C@@H]1[C@@H](O)[C@H](Oc2cc(O)c3c(c2)O[C@H](c2ccccc2)CC3=O)O[C@@H]2COC(=O)c3cc(O)c(O)c(O)c3-c3c(cc(O)c(O)c3O)C(=O)O[C@@H]12)c1cc(O)c(O)c(O)c1 | P4HB | enzyme activity, fluorescence |  | 1.5 µM
